The record followed here is BindingDB's records for doi:10.1021/np300893n (The University of Mississippi, 2013).

Molecules are shown by their SMILES.

The test concerns the target Myc proto-oncogene protein (Homo sapiens, UniProt P01106). The test can be described thus: Inhibition of Myc signaling pathway in human HeLa cells assessed as inhibition of PMA induced luciferase treated 30 mins before induction. The procedure, abridged: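 Reporter assay in cells transfected with pathway luciferase plasmids. Cells plated at 0.015 × 10⁶ per well in 10% FBS, switched after 24 h to DMEM with 1% FBS, then transfected. 24 h after transfection, compound (final 40, 60, 80 or 100 μM) was added, followed 30 min later by inducer (IL-6, TGF-β, wnt3a or PMA). Luciferase was read 4 or 6 h after induction (6 h for Notch, Wnt, Hedgehog). Value is the IC50 or the lowest concentration giving maximal 50–60% inhibition; two independent experiments.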

Myc proto-oncogene protein, sequence (P01106 16-454): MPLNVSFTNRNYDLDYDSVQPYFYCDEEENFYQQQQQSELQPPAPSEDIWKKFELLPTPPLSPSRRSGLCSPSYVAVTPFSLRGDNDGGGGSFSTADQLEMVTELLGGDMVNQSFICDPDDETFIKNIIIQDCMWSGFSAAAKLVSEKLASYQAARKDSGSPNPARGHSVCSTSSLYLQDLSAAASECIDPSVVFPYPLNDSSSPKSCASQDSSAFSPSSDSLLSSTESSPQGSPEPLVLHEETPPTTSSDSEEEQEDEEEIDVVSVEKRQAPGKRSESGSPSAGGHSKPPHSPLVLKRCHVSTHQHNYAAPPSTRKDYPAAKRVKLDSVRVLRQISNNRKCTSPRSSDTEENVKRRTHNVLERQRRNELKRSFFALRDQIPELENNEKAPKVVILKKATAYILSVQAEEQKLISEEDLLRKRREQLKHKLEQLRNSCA

For orientation: IC50 means the point on the concentration scale where inhibition reaches its midpoint. With `COc1cc(/C=C\c2ccc(OC)c(OC)c2)cc(OC)c1` [(Z)-3,4,3'',5''-Tetramethoxystilbene], the IC50 was 60 µM.
